Test results reported in ChEMBL document CHEMBL4270594, “Design, synthesis and pharmacological evaluation of new 3-(1H-benzimidazol-2-yl)quinolin-2(1H)-one derivatives as potential antitumor agents” (Eur J Med Chem, 2018).
The source made the active and inactive calls. The rule behind the calls is not given here.

Key:
Mus musculus [1] = experiment: Toxicity in Balb/c nude mouse xenografted with human Bel7404 cells assessed as change in body weight at 25 to 50 mg/kg, ip bid for 20 days; type: organism-based; settings: in vivo, 480 h
Mus musculus [2] = experiment: Downregulation of APAF-1 protein expression in tumor tissues of Balb/c nude mouse xenografted with human Bel7404 cells at 25 to 50 mg/kg, ip bid for 20 days measured on day 21 by Western blot analysis; type: functional, organism-based
BEL-7404 tumor cell line [3] = experiment: Antitumor activity against human Bel7404 cells xenografted in Balb/c nude mouse assessed as relative tumor volume increment rate at 25 mg/kg, ip bid for 20 days measured on day 21 post last dose relative to control; type: functional
BEL-7404 tumor cell line [4] = experiment: Cell cycle arrest in human Bel7404 cells assessed as accumulation at G1-phase at 9 uM after 48 hrs by propidium iodide staining based flow cytometry (reference value: 59.16%); type: functional
BEL-7404 tumor cell line [5] = experiment: Antitumor activity against human Bel7404 cells xenografted in Balb/c nude mouse assessed as induction of necrosis at 25 to 50 mg/kg, ip for 20 days measured on day 21 post last dose by hematoxylin and eosin staining based microscopic method; type: functional, organism-based
BEL-7404 tumor cell line [6] = experiment: Antitumor activity against human Bel7404 cells xenografted in Balb/c nude mouse assessed as tumor growth inhibition at 50 mg/kg, ip bid for 20 days measured on day 21 post last dose relative to control; type: functional; settings: BEL-7404, ip, read-out: TGI
Mus musculus [7] = experiment: Downregulation of PARP protein expression in tumor tissues of Balb/c nude mouse xenografted with human Bel7404 cells at 25 to 50 mg/kg, ip bid for 20 days measured on day 21 by Western blot analysis; type: functional, organism-based
HepG2 [8] = experiment: Cell cycle arrest in human HepG2 cells assessed as accumulation at G2-phase at 10 uM after 48 hrs by propidium iodide staining based flow cytometry (reference value: 19.04%); type: functional
HepG2 [9] = experiment: Induction of apoptosis in human HepG2 cells assessed as live cells at 10 uM after 24 hrs by Annexin V-FITC/ propidium iodide staining based flow cytometry (reference value: 91.31%); type: functional
HepG2 [10] = experiment: Upregulation of p53 protein expression in human HepG2 cells at 6 to 10 uM after 12 hrs by Western blot analysis; type: functional, cell-based
Method in brief: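 HepG2 cell lysates after compound treatment analyzed by western blot for the target protein, compared with untreated negative control.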

HepG2 [11] = experiment: Cell cycle arrest in human HepG2 cells assessed as accumulation at G1-phase at 8 uM after 48 hrs by propidium iodide staining based flow cytometry (reference value: 50.47%); type: functional
Mus musculus [12] = experiment: Upregulation of p53 protein expression in tumor tissues of Balb/c nude mouse xenografted with human NCI-H460 cells at 25 to 50 mg/kg, ip bid for 13 days measured on day 14 by Western blot analysis; type: functional, organism-based
Method in brief: (§1)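 Tumors from NCI-H460 xenografted BALB/c nude mice (25 or 50 mg/kg, vehicle 5% DMSO in saline) collected at day 14; protein levels in tumor tissue determined by western blot versus vehicle control.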

HepG2 [13] = experiment: Cell cycle arrest in human HepG2 cells assessed as accumulation at G2-phase at 8 uM after 48 hrs by propidium iodide staining based flow cytometry (reference value: 19.04%); type: functional
HepG2 [14] = experiment: Induction of apoptosis in human HepG2 cells assessed as necrotic cells at 6 uM after 24 hrs by Annexin V-FITC/ propidium iodide staining based flow cytometry (reference value: 0.28%); type: functional
HepG2 [15] = experiment: Induction of apoptosis in human HepG2 cells assessed as late apoptotic cells at 8 uM after 24 hrs by Annexin V-FITC/ propidium iodide staining based flow cytometry (reference value: 1.91%); type: functional
HepG2 [16] = experiment: Induction of apoptosis in human HepG2 cells assessed as early apoptotic cells at 8 uM after 24 hrs by Annexin V-FITC/ propidium iodide staining based flow cytometry (reference value: 6.5%); type: functional
HepG2 [17] = experiment: Induction of ROS in human HepG2 cells at 6 to 10 uM by DAPI staining based fluorescence microscopic method; type: functional, cell-based
HepG2 [18] = experiment: Upregulation of p53 protein expression in human HepG2 cells at 8 uM after 12 hrs by Western blot analysis; type: functional, cell-based
HepG2 [19] = experiment: Induction of apoptosis in human HepG2 cells assessed as cell budding at 6 to 10 uM after 12 hrs by acridine orange/ethidium bromide staining based fluorescence microscopic method; type: functional
HepG2 [20] = experiment: Induction of apoptosis in human HepG2 cells assessed as necrotic cells at 8 uM after 24 hrs by Annexin V-FITC/ propidium iodide staining based flow cytometry (reference value: 0.28%); type: functional
HepG2 [21] = experiment: Downregulation of CDC25C protein expression in human HepG2 cells at 6 to 10 uM after 12 hrs by Western blot analysis; type: functional, cell-based
HepG2 [22] = experiment: Induction of ROS in human HepG2 cells at 6 to 10 uM by DCFH-DA staining based fluorescence microscopic method; type: functional, cell-based
Mus musculus [23] = experiment: Upregulation of PARP protein expression in tumor tissues of Balb/c nude mouse xenografted with human NCI-H460 cells at 25 to 50 mg/kg, ip bid for 13 days measured on day 14 by Western blot analysis; type: functional, organism-based; method in brief: as §1
HepG2 [24] = experiment: Induction of apoptosis in human HepG2 cells assessed as pycnosis at 6 to 10 uM after 12 hrs by acridine orange/ethidium bromide staining based fluorescence microscopic method; type: functional, cell-based
Method in brief: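 HepG2 cells stained with acridine orange/ethidium bromide and examined by fluorescence microscopy; nuclei scored as yellow/green or orange, with pycnosis, membrane blebbing and cell budding taken as apoptotic morphology.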

HepG2 [25] = experiment: Downregulation of Bcl2 protein expression in human HepG2 cells at 6 to 10 uM after 12 hrs by Western blot analysis; type: functional, cell-based
HepG2 [26] = experiment: Induction of apoptosis in human HepG2 cells after 24 hrs by Annexin V-FITC/ propidium iodide staining based flow cytometry; type: functional, cell-based

**Q.** `O=c1[nH]c2cc3c(cc2cc1-c1nc2cc(Cl)ccc2[nH]1)OCO3` was tested. Which Activity (Mus musculus [1]) did it give?
**A.** The Activity was “Non-Toxic”.

**Q.** What about the Activity (Mus musculus [2]) of the same molecule?
**A.** The Activity was “Active”.

**Q.** What about the T/C (BEL-7404 tumor cell line [3]) of the same molecule?
**A.** The T/C was 51.5%.

**Q.** What about the Activity (BEL-7404 tumor cell line [4]) of the same molecule?
**A.** The Activity was 45.76%.

**Q.** And the Activity (BEL-7404 tumor cell line [5])?
**A.** Its Activity is “Active”.

**Q.** And the inhibition in vivo at 50 mg/kg (BEL-7404 tumor cell line [6])?
**A.** Its inhibition in vivo at 50 mg/kg is 44.9%.

**Q.** What about the Activity (Mus musculus [7]) of the same molecule?
**A.** The Activity was “Active”.

**Q.** Which results are given for `O=c1[nH]c2ccccc2cc1-c1nc2cc(Cl)ccc2[nH]1`?
**A.** Activity (HepG2 [8]): 49.1%; Activity (HepG2 [9]): 37.3%; Activity (HepG2 [10]): Active; Activity (HepG2 [11]): 31.1%; Activity (Mus musculus [12]): Active; Activity (HepG2 [13]): 39.71%; Activity (HepG2 [14]): 0.76%; Activity (HepG2 [15]): 10.42%; Activity (HepG2 [16]): 35.9%; Activity (HepG2 [17]): Active; Activity (HepG2 [18]): Active; Activity (HepG2 [19]): Active; Activity (HepG2 [20]): 0.32%; Activity (HepG2 [21]): Active; Activity (HepG2 [22]): Active; Activity (Mus musculus [23]): Active; Activity (HepG2 [24]): Active; Activity (HepG2 [25]): Active; Activity (HepG2 [26]): Dose-dependent effect
